# Compound activity deposited in PubChem by several laboratories.
# An excerpt weighted towards active compounds, which were near 2.6% of everything screened.
# SENP1 FRET inh = blocks the human SENP1 SUMO protease catalytic domain. Q9P0U3. recombinant SENP1 catalytic domain, CyPet-SUMO1-YPet FRET cleavage. inhibition, % at 10 µM. actives 0.21% (n = 360,000). AID 624204;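 active means inhibition at least 30% at 10 µM, raw YFP signal under a set limit, fluorescence ratio 0.5 to 1.5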;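 further: 0% = enzyme with DMSO and 100% = no enzyme wells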
#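 Material: hSENP1 catalytic domain, recombinant; medium: Tris pH 8 with BME, BSA, NP40 and catalase; compound: single concentration of 10 µM compound, 0.5% DMSO final; technique: FRET read of cyan and yellow fluorescence; timing: 50 min enzyme reaction, room temperature, light-protected; reagent: SFCypet-SUMO1-SFYpet substrate at 25 nM; control set: no-enzyme low, enzyme-DMSO high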
# SENP7 inh = blocks the human protease SENP7; Q9BQF6; recombinant SENP7, Z-RLRGG-aminoluciferin luminescence, 40 min; inhibition, % at 5 µM; actives 1.5% (n = 330,000);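 active means inhibition above about 50% at the single test dose, limit read from the data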;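 further: plate controls were DMSO with enzyme for no effect and no enzyme buffer wells for full effect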
# SENP6 block = inhibitors of human SENP6 protease | Q9GZR1 | Recombinant SENP6 catalytic domain, aminoluciferin luminescence | inhibition, % at 10 µM | actives 1.8% (n = 330,000);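 active means inhibition above about 50% at the single tested dose, limit read from the data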;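 further: plate controls were DMSO wells with enzyme for no effect and DMSO wells lacking enzyme for full effect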
# SENP8 block-1 = SENP8 (human) protease inhibition; actives 0.64% (n = 360,000); recombinant SENP8, Nedd8 substrate fluorescence; inhibition, % at 20 µM; AID 602440; in the data active means inhibition mostly above about 40%, no sharp cut-off; inactive means mostly below about 27%
# Target sequence (Q96LD8 whole entry, looked up): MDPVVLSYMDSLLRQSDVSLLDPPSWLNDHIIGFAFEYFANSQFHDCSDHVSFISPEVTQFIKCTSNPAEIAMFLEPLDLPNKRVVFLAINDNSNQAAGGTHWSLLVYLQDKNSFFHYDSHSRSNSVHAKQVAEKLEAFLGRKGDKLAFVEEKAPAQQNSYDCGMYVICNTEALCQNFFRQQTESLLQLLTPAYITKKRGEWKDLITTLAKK
# UCH37 inh = human UCH37 deubiquitinating enzyme inhibition | Q9Y5K5 | purified proteasome/UCH37, Ub-AMC cleavage fluorescence | inhibition, % (concentration not given with the values) | actives 0.33% (n = 330,000) | AID 588478;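 active means mean inhibition over replicate wells above about 20%, limit read from the data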;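 further: 0% = compound-free wells with enzyme and 100% = wells lacking proteasome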
#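 Material: Human UCH37 enzyme supplied as purified proteasome complex | Schedule: 30 min compound-proteasome preincubation then 25 min substrate reaction, room temperature | Detection: AMC fluorescence from Ub-AMC cleavage, excitation 355 nm, emission 460 nm | Benchmarks: Wells without proteasome as full block, compound-free enzyme plus substrate as uninhibited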
# SENP8 block-2 = inhibitors of human SENP8 protease | purified SENP8, Z-RLRGG-aminoluciferin cleavage, luminescence | inhibition, % at 10 µM | actives 1.2% (n = 330,000) | AID 2540; in the data active means inhibition above about 50%
# SENP8 conf = human SENP8 inhibition, confirmed; inhibition, % at 12.5 µM; AID 488912; shares compounds with SENP7 inh; actives 40% (n = 6,200); Recombinant SENP8, Z-RLRGG-aminoluciferin luminescence, 60 min;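 active means mean inhibition across replicates above about 50%, limit read from the data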
# SENP6 conf = confirmation of human SENP6 protease inhibitors; shares compounds with SENP7 inh; recombinant SENP6, Z-RLRGG-aminoluciferin luminescence; inhibition, % at 12.5 µM; actives 58% (n = 6,200)
# SENP7 conf = human SENP7 inhibition, confirmed. shares compounds with SENP7 inh. recombinant SENP7, Z-RLRGG-aminoluciferin luminescence, 40 min. inhibition, % at 12.5 µM. actives 69% (n = 6,200). AID 488917
# Casp3 select = inhibits human caspase-3 in SENP selectivity test; shares compounds with SENP7 inh; purified caspase-3, Z-DEVD-aminoluciferin luminescence, 60 min; inhibition, % at 12.5 µM; actives 60% (n = 6,200); AID 488918;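 active means mean inhibition above about 50%, limit read from the data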;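 further: plate controls were enzyme with DMSO for no effect and wells without caspase-3 for full effect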
# Target sequence (P42574 28-227 limits assumed): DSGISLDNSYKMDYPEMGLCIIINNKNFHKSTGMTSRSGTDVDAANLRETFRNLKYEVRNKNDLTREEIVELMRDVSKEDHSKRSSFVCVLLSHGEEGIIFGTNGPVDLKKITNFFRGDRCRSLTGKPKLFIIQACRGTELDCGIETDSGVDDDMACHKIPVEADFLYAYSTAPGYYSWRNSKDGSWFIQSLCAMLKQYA
# Luc interf = counter-screen for SENP inhibitors: luminescence interference | Pre-incubated SENP8/Z-RLRGG-aminoluciferin, luciferase luminescence interference | shares compounds with SENP7 inh | inhibition, % at 12.5 µM | actives 39% (n = 6,200) | AID 488919;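 active means mean inhibition above about 50% when retested at one dose, limit read from the data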;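 further: plate controls were DMSO wells with completed reaction for no effect and substrate without enzyme for full effect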
# Starred values were filed as active, the others as inactive; nt = no result given.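 How the source made its calls, unless noted: active means mean inhibition above about 50% in the one-dose retest (limit read from the data); inactive means the rest.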
SMILES,SENP1 FRET inh,SENP7 inh,SENP6 block,SENP8 block-1,UCH37 inh,SENP8 block-2,SENP8 conf,SENP6 conf,SENP7 conf,Casp3 select,Luc interf
Cc1ccc(C=NNC(=S)NC2CCCCC2)o1,nt,nt,nt,nt,7,nt,nt,nt,nt,nt,nt
Cc1ccc(Nc2ncccc2C(=O)O)cc1C,-2,2,46,2,nt,34,nt,nt,nt,nt,nt
Cc1cccc(NC(=O)Nc2ccc3c(c2)CCC3)c1,-1,62*,34,4,1,-11,3,-5,-1,18,-12
COc1ccc(/C=C/C=C2\N=C(SC)SC2=O)cc1,-14,91*,86*,25,6,84*,-3,8,2,3,17
CSc1nsc(/C=C/Nc2ccc(Cl)cc2)c1C#N,8,7,55*,-220,-2,23,-11,-5,2,2,-2
Oc1[nH]c2ccccc2c1C=Nc1ccc2c(c1)OCO2,-85,1,86*,-5,2,76*,67*,88*,99*,83*,27
O=C(O)c1cc(C2CC2)nn1-c1ccccc1,-1,-5,-12,14,2,-11,nt,nt,nt,nt,nt
COc1ccc(C(=O)ON=Cc2c(C(F)(F)F)nn(C)c2SCc2ccccc2Cl)cc1,nt,nt,nt,nt,-2,nt,nt,nt,nt,nt,nt
CC(=NNC(=O)c1cc(Br)ccc1O)c1cccc(NC(=O)c2ccccc2F)c1,nt,nt,nt,nt,-3,nt,nt,nt,nt,nt,nt
O=C(Cc1ccccc1)Nc1ccc(N2CCCCC2)cc1,1,64*,39,18,5,54*,-4,44,77*,73*,0
O=C(Nc1nc2cc3c(cc2s1)OCCO3)c1cccc(N2C(=O)CCC2=O)c1,0,5,9,-348,-41,2,nt,nt,nt,nt,nt
O=C(CCN1C(=O)S/C(=C/c2ccccc2)C1=O)Nc1ccc(C(=O)O)c(O)c1,1,10,57*,5,5,45,60*,55*,74*,32,65*
FC(F)(F)c1ccc(C=Nn2c(C3CCCCC3)n[nH]c2=S)cc1,nt,nt,nt,nt,6,nt,nt,nt,nt,nt,nt
N/C(=N\OC(=O)/C=C/c1ccccc1)c1ccccc1,3,-2,90*,9,5,80*,90*,89*,99*,90*,83*
CC(=O)N(\C=C/C=C/C=C1\Sc2ccccc2C1=O)c1ccccc1,16,12,21,-16,5,1,nt,nt,nt,nt,nt
COc1ccc(-c2cc(=O)c3ccccc3s2)cc1,2,-9,93*,-8,-6,84*,60*,91*,99*,82*,59*
Cc1cc(Cl)ccc1OCC(=O)OCC(=O)Nc1ccc(Cl)cn1,3,nt,nt,16,nt,nt,nt,nt,nt,nt,nt
CCOC(=O)c1sc(NC(C)=O)cc1C,1,2,-7,4,4,1,nt,nt,nt,nt,nt
O=C(Nc1ccccn1)c1ccc2c(c1)OCO2,-1,73*,18,15,0,52*,1,66*,92*,90*,70*
O=C(N/N=C/c1ccncc1)c1cccs1,2,2,9,9,nt,-14,nt,nt,nt,nt,nt
O=C(Nc1ccccn1)c1ccc(C(=O)Nc2ccccn2)cc1,-1,4,13,8,3,-10,nt,nt,nt,nt,nt
N#CC1=C(N)SC(N)=C(C#N)C1c1ccnc2ccccc12,-18,-2,1,-306,nt,-9,nt,nt,nt,nt,nt
